Bioassay records: PubChem, The Scripps Research Institute Molecular Screening Center
Sampled rows, rich in hits. Any-hit rate of the full collection: about 4.6%.
GPR7 antag: blocks human GPR7 receptor signaling. AID 1861. inhibition, % at 4.4 µM. 1.1% of 290,000 active. GPR7-expressing cells, fluorescence antagonist assay; in the data active = inhibition above about 16%, passing the limit was not always enough;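 also: cells stimulated with the agonist NPW; 0% = agonist with vehicle and 100% = vehicle without agonist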
Target sequence (P48145 whole entry, looked up): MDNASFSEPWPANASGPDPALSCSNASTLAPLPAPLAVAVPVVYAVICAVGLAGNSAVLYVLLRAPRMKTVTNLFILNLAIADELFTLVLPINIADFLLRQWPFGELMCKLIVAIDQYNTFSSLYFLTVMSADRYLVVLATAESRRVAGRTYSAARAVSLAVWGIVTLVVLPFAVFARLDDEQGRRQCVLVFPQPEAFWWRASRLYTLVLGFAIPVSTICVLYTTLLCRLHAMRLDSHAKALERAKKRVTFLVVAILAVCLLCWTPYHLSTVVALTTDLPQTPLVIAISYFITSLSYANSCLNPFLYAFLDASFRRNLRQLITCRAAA
OX1R antag-1: blocks the human orexin 1 receptor. O43613. OX1R-expressing cells, FRET antagonist read-out. inhibition, % at 6.6 µM. 1.8% of 330,000 active; in the data active = inhibition mostly above about 38%, no sharp cut-off; inactive = mostly below about 40%;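 also: 0% = agonist challenge alone and 100% = reference antagonist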
OX1R antag-2: blocks the human orexin 1 receptor | O43613 | CHO/OX1R cells, Fluo-8 calcium fluorescence, orexin A | inhibition, % at 5 µM | 0.43% of 330,000 active;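 active = inhibition above its plate's threshold, mean inhibition of all tested compounds on the plate plus 3 SD, cut at about 37% in these data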;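 also: 0% = orexin A challenge wells and 100% = SB-334867-A antagonist wells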
TAAR1 antag: antagonists of human TAAR1; Q96RJ0; CHO RD-HGA16 TAAR1, Fluo-8 calcium fluorescence, antagonist; inhibition, % at 3 µM; 1.5% of 360,000 active; AID 624466;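 active = inhibition above a per-plate cutoff, the mean inhibition of test compounds on that plate plus 3 SD, cut at about 49% in these data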;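 also: 0% = DMSO plus EC80 beta-PEA response and 100% = DMSO alone without agonist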
Target sequence (Q96RJ0 whole entry, looked up): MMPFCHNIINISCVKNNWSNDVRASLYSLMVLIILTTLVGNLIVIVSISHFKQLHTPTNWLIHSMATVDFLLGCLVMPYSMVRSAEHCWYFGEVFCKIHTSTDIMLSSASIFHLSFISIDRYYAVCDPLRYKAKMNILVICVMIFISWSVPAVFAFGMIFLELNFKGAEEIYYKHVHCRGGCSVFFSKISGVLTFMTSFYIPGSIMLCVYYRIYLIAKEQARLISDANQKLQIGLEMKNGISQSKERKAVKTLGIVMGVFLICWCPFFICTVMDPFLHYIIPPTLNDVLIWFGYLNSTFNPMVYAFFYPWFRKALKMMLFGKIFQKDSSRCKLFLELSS
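Material: RD-HGA16 CHO cells with stable hTAAR1 and Gα16; Dosing: single nominal final test compound concentration of 3 µM; Schedule: seeding 17-24 h prior, 75-min 37 °C, 30-min RT dye loading; Detection: kinetic Fluo-8 calcium fluorescence measurement; Measure: % inhibition from peak post-agonist over basal fluorescence ratio; Benchmarks: vehicle and agonist controls.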
TAAR1 ag: agonists of human TAAR1. activation, % at 3 µM. Q96RJ0. CHO RD-HGA16 TAAR1, Fluo-8 calcium fluorescence; vehicle wells 0%, saturating PEA agonist 100%. 0.99% of 360,000 active;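 active = activation above the mean activation of all test compounds in the run plus 3 SD, cut at about 38% in these data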
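Assay system – CHO-derived RD-HGA16 cells with stable Gα16 and human TAAR1 · Compound dosing – one-point dosing at 3 µM (nominal) · Incubation – 17-24 h seeding, 75 min 37 °C dye, 30 min RT · Measured by – kinetic Fluo-8 calcium fluorescence · Control set – DMSO vehicle as 0%, PEA at EC100 as 100% · Repeats – single well for each compound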
CHO parental Ca: signal in parental CHO cells, OX1R antagonist counter-screen | parental CHO-K1, ATP-induced calcium, Fluo-8 fluorescence | inhibition, % at 5.6 µM | 0.63% of 330,000 active | AID 463079;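 active = inhibition above that plate's mean sample inhibition plus 3 SD, cut at about 26% in these data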;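 also: 0% = ATP-challenged DMSO wells and 100% = DMSO wells without ATP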
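Material: Parental CHO cells | Reagent: ATP | Compound dosing: Single nominal dose of 5.6 µM per compound | Detection: Intracellular calcium via Fluo-8 no-wash fluorescent dye | Read-out: % inhibition of ATP-induced calcium mobilization | Benchmarks: Low control ATP plus DMSO, high control DMSO only | Replicates: Singlicate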
nonsel antag count: nonselective antagonist in TAAR1 antagonist counter-screen; shares compounds with TAAR1 antag; 77% of 2,400 active; AID 651780; inhibition, % at 3 µM; counterscreen cell line, calcium fluorescence, antagonist mode; in the data active = inhibition above about 22%;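 also: CHO-Ga16 host cells stimulated with ATP at an EC80 level; 0% = agonist EC80 plus vehicle and 100% = vehicle without agonist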
TAAR1 ant conf: human TAAR1 antagonism, confirmed; shares compounds with TAAR1 antag; TAAR1-expressing cells, fluorescence antagonist read-out; inhibition, % at 3 µM; 40% of 2,400 active; AID 651785; in the data active = inhibition above about 49%;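 also: CHO-Ga16 host cells challenged with agonist PEA near its EC80; 0% = agonist at EC80 plus vehicle and 100% = vehicle with no agonist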
Ga16 nonsel ag: nonselective Ga16 agonist in TAAR1 antagonist counter-screen; Ga16-expressing cells, calcium fluorescence, agonist counterscreen; 18% of 2,400 active; shares compounds with TAAR1 antag; activation, % at 3 µM; AID 651953; in the data active = activation above about 12%;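 also: 0% = vehicle wells and 100% = saturating stimulus response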
TAAR1 ag count: TAAR1 agonism, antagonist counter-screen | shares compounds with TAAR1 antag | hTAAR1 cell line, fluorescence activation, agonist mode | AID 651955 | activation, % at 3 µM | 2% of 2,400 active; in the data active = activation above about 37%;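 also: CHO cells stably expressing TAAR1 with calcium dye readout; 0% = DMSO vehicle and 100% = full agonist response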
Starred values were filed as active, the others as inactive; · = not tested or not shown.

SMILES | GPR7 antag | OX1R antag-1 | OX1R antag-2 | TAAR1 antag | TAAR1 ag | CHO parental Ca | nonsel antag count | TAAR1 ant conf | Ga16 nonsel ag | TAAR1 ag count
COc1ccccc1CNS(=O)(=O)c1cccc2nsnc12 | -19 | 39 | 6 | -13 | 10 | -8 | · | · | · | ·
COc1cc(C(=O)N/N=C/c2cc([N+](=O)[O-])cs2)cc(OC)c1OC | -3 | 16 | -18 | 102* | -4 | 4 | 4 | 5 | 0 | 0
COc1ccc(N2CCN(C(=O)COC(=O)c3oc4ccc(OC)cc4c3C)CC2)cc1 | · | 9 | -7 | 69* | 14 | 18 | 42* | 57* | 11 | 9
Cc1cc(C)cc(NS(=O)(=O)CCCS(=O)(=O)Nc2cc(C)cc(C)c2)c1 | · | · | · | 16 | 5 | · | · | · | · | ·
CCc1ccc(C(=O)/C=C/c2cnn(C)c2C)s1 | 0 | 24 | -7 | 8 | 5 | -16 | · | · | · | ·
CC(C)(C)OC(=O)NCCCC[C@H](NC(=O)c1nc[nH]c1C(=O)N1CCN(C(=O)OC(C)(C)C)CC1)C(=O)OC(C)(C)C | -13 | -1 | -39 | 50* | 14 | -17 | 17 | 39 | 6 | 8
CCC(C)NC(=O)c1ccc2c(c1)S(=O)(=O)c1ccccc1C2=O (stereo not given) | -11 | · | · | 4 | 2 | · | · | · | · | ·
C[C@H](CO)N1C[C@H](C)[C@@H](CN(C)C(=O)Nc2ccc3c(c2)OCO3)Oc2c(NC(=O)Nc3ccc4c(c3)OCO4)cccc2C1=O | · | -1 | -10 | 69* | 24 | -3 | 31* | 53* | 9 | 9
Cc1[nH]c(=O)[nH]c(=O)c1S(=O)(=O)N1CCCC(C(=O)NCCc2ccccc2)C1 (stereo not given) | 7 | 1 | -11 | -2 | 3 | -12 | · | · | · | ·
COc1ccc(OC)c(C(=O)COC(=O)COc2ccccc2F)c1 | · | · | · | -10 | -4 | · | · | · | · | ·
c1ccc(CCc2cn(C[C@H]3CC[C@@H]([C@@H]4CC[C@H](Cn5cc(CCc6ccccc6)nn5)O4)O3)nn2)cc1 | 8 | 17 | -22 | 57* | 26 | -6 | 32* | 57* | 13* | 13
O=c1oc(C2(O)CCCCC2)cc2ccc(/C=C/c3ccc(F)cc3)cc12 | · | 9 | 6 | 63* | 5 | -19 | 26* | 24 | 4 | 4
CCN(CC)CCSc1nc(O)c(Cc2ccccc2)c(=O)n1-c1ccccc1 | 2 | 12 | 1 | 11 | 2 | -4 | · | · | · | ·
Oc1ccc(-c2csc(NCc3ccco3)n2)cc1 | -9 | 21 | -19 | 104* | -2 | -13 | -3 | -2 | 0 | -4
O=[N+]([O-])c1ccccc1N(S(=O)(=O)c1ccccc1)S(=O)(=O)c1ccccc1 | · | · | · | 72* | 3 | · | 24* | 50* | 3 | 3
COc1ccc(N2CCN(C(=O)COC(=O)CCOc3cc(C)ccc3C)CC2)cc1 | · | 18 | -27 | 51* | 10 | 0 | 40* | 52* | 12* | 7
COc1ccc(C)cc1NS(=O)(=O)c1ccc(NC(=O)CN(c2cc([N+](=O)[O-])ccc2C)S(C)(=O)=O)cc1 | 17 | 14 | 4 | -2 | 2 | 28 | · | · | · | ·
CCc1nnc(NC(=O)CCC(=O)N2CCN(CCc3ccccc3)CC2)s1 | · | 5 | -20 | -41 | 4 | -12 | · | · | · | ·
COc1cc(/C=N/O)ccc1Oc1ccc([N+](=O)[O-])cc1[N+](=O)[O-] | -4 | 40 | -24 | 4 | 23 | -18 | · | · | · | ·
O=C1NC[C@H](c2ccccc2)OC(=O)[C@H](Cc2ccc(F)cc2)C/C=C\C[C@@H]1CC(=O)N(CCO)Cc1ccccc1 | · | 33 | 18 | 77* | 32 | -21 | 32* | 47 | 9 | 7
CCOc1ccc(NC(=O)c2ccc(NC(=O)c3ccc(CN4CCOCC4)cc3)cc2)cc1 | -11 | 8 | -3 | 61* | 12 | -6 | 29* | 47 | 7 | 10
COc1cc(NC(=O)N2CCNC2=O)cc(C(=O)Nc2cccc(C(F)(F)F)c2)c1 | · | 35 | -28 | 51* | 20 | -7 | 19 | 24 | 8 | 6
O=C(Cc1ccc(F)cc1)Nc1nc(-c2ccc(F)cc2)cs1 | -4 | 12 | -3 | 82* | 4 | -5 | 46* | 57* | 7 | -1
CN1C(=O)C2(Nc3ccccc3-c3nc4ccccc4n32)c2ccccc21 (stereo not given) | 3 | 18 | -11 | -7 | 4 | -8 | · | · | · | ·
Cc1ccccc1NC(=O)CCN1C(=O)CSC1=O | -12 | 8 | -16 | 106* | -2 | -12 | -6 | -6 | 3 | 5
SMILES | GPR7 antag | OX1R antag-1 | OX1R antag-2 | TAAR1 antag | TAAR1 ag | CHO parental Ca | nonsel antag count | TAAR1 ant conf | Ga16 nonsel ag | TAAR1 ag count
Cc1ccc(C)c(N(CC(=O)NC2CCCC2)S(=O)(=O)c2ccccc2)c1 | 4 | 51 | -11 | -8 | 0 | -26 | · | · | · | ·
Cc1nc2ccccc2c(=O)n1/N=C/c1cn[nH]c1-c1ccccc1 | -4 | 2 | -33 | 58* | 15 | -25 | 27* | 36 | 7 | 8
CC(=O)Nc1cc(-c2ccc(CO)cc2)cn2c(-c3cccc(C(F)(F)F)c3)cnc12 | · | · | · | 70* | 13 | · | 36* | 51* | 10 | 15
O=S(=O)(c1ccc(Cl)cc1)n1cccn1 | 5 | 14 | 10 | -19 | 2 | 12 | · | · | · | ·
CC1(C)COC(c2ccc3c(c2)OCO3)OC1 | · | · | · | -16 | 2 | · | · | · | · | ·
Cc1cccc(NS(=O)(=O)c2cccc3nsnc23)c1 | 4 | 31 | -4 | -13 | 9 | 7 | · | · | · | ·
C[C@H](NC(=O)c1nc[nH]c1C(=O)NCC(=O)OCc1ccccc1)c1ccccc1 | -2 | 32 | -26 | 64* | 17 | -12 | 32* | 50* | 8 | 9
O=C(Nc1cccc(S(=O)(=O)C(F)F)c1)c1ccc(S(=O)(=O)N2CCCCC2)cc1 | -5 | 21 | -8 | 64* | 15 | 2 | 35* | 37 | 9 | 4
COCCNc1nc(Nc2ccc(C)cc2C)c2sccc2n1 | · | · | · | -2 | 0 | · | · | · | · | ·
CC(=O)OCCN(C)c1cc(SC(C)C)c2nonc2c1[N+](=O)[O-] | -9 | 27 | -21 | 20 | 1 | -1 | · | · | · | ·
N#CCCN(C(=O)COC(=O)c1ccc2ccccc2n1)c1ccccc1 | · | 7 | -11 | 2 | 13 | -9 | · | · | · | ·
